Consider four molecules from publication PMC4120261 (Biofouling, 2013).

The target in one assay is WspR (Pseudomonas aeruginosa, UniProt Q9HXT9). Put plainly: EnzChek pyrophosphate assay. In kind it is biochemical. The method in brief: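 C-terminally 6×His-tagged WspR is expressed in E. coli BL21(DE3) in LB with 100 μg ml−1 ampicillin at 37 °C, then induced at A600 1.0 with 1 mM IPTG at 18 °C for 12–16 h. Cells are sonicated and the protein is purified by IMAC (500 mM imidazole elution), then Superdex 200 SEC in 25 mM Tris-HCl pH 7.4, 100 mM NaCl, 1 mM DTT. Pyrophosphate released from GTP-to-c-di-GMP conversion is read by EnzChek.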

Another assay concerns the target tDGC-R158A (Thermotoga maritima, UniProt Q9X2A8, R158A). Put plainly: EnzChek pyrophosphate assay. As to conditions: substrate GTP. It is filed as biochemical. The method in brief:
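C-terminally 6×His-tagged T. maritima tDGC-R158A is expressed in E. coli BL21(DE3) with kanamycin at 37 °C and induced at OD600 0.8 with 0.8 mM IPTG at 25 °C for 4 h. It is French-press lysed and purified on Ni-NTA with a 20–500 mM imidazole gradient in Tris-HCl pH 8.0. Pyrophosphate from GTP conversion is read by a high-throughput-adapted EnzChek assay, giving % inhibition versus untreated enzyme.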

In general, IC50 refers to the concentration that gives 50% inhibition. A higher IC50 goes with weaker potency in that assay. `CC(=O)c1c(O)c(C)c(O)c(Cc2c(O)c3c(c(C(=O)/C=C/c4ccccc4)c2O)OC(C)(C)C=C3)c1O` [LP 1062, (E)-1-[6-[(3-acetyl-2,4,6-trihydroxy-5-methylphenyl)methyl]-5,7-dihydroxy-2,2-dimethyl-2H-1-benzopyran-8-yl]-3-phenyl-2-propen-1-one] returned an IC50 against WspR of 73.1 µM. The molecule `CCOc1ccc(/C=N/NC(=O)c2cc(O)c(O)c(O)c2)cc1CN1CC2CC(C1)c1cccc(=O)n1C2` (stereo not drawn) [LP 3134, N′-((1E)-{4-ethoxy-3-[(8-oxo-1,5,6,8-tetrahydro-2H-1,5-methanopyrido[1,2-a][1,5]diazocin-3(4H)-yl)methyl]phenyl}methylene)-3,4,5-trihydroxybenzohydrazide] came in with an IC50 at WspR of 44.9 µM. Besides, on tDGC-R158A (100 µM), the “% Inhibition of tDGC-R158A” value is 72.1%. On WspR, `Cc1cc2c(C(C)C)c(O)c(O)c(C=O)c2c(O)c1-c1c(C)cc2c(C(C)C)c(O)c(O)c(C=O)c2c1O` [LP 3145, 1,1′,6,6′,7,7′-hexahydroxy-5,5′-diisopropyl-3,3′-dimethyl-2,2′-binaphthalene-8,8′-dicarbaldehyde] gave an IC50 of 70.9 µM. Take `CN(CCCn1c2c(c(=O)[nH]c1=O)CSCC2)S(=O)(=O)c1ccc(N)cc1` [LP 4010]: it took 102 µM to reach half-maximal inhibition against WspR (IC50). In addition, at tDGC-R158A (200 µM), the “% Inhibition of tDGC-R158A” value came out at 20.5%.
